Data reported in ChEMBL document CHEMBL3351510, “Identification and development of 2-methylimidazo[1,2-a]pyridine-3-carboxamides as Mycobacterium tuberculosis pantothenate synthetase inhibitors” (Bioorg Med Chem, 2014).
Converted amounts (≈) assume the structure as drawn.

Assays:
[1] = Cytotoxicity against mouse RAW264.7 cells assessed as inhibition of cell viability at 50 uM after 72 hrs by MTT assay; type: cell-based; conditions: read-out: INH
[2] = test system: Mycobacterium tuberculosis; assay: Antimycobacterial activity against Mycobacterium tuberculosis H37Rv ATCC 27294 assessed as growth inhibition after 28 days by agar dilution method; type: functional; conditions: H37Rv ATCC 27294, 672 h
Method in brief: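 Agar dilution in Middlebrook 7H11 with OADC; two-fold dilutions, final 50 to 0.78 µg/mL. Inoculum from fresh 7H11 slants, 1 mg/mL wet weight in 0.05% Tween 80 saline, diluted 10⁻² (~10⁷ cfu/mL); 5 µL spotted per tube. Incubated 37 °C, read at 28 days; MIC = lowest concentration giving complete growth inhibition. Isoniazid, ethambutol, GSK358607A references.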

Pantothenate synthetase = target: T1, Pantothenate synthetase (Mycobacterium tuberculosis, UniProt P9WIL5); assay: Inhibition of Mycobacterium tuberculosis pantothenate synthetase expressed in Escherichia coli BL21 (DE3) by spectrophotometry
T1 sequence (P9WIL5 whole entry): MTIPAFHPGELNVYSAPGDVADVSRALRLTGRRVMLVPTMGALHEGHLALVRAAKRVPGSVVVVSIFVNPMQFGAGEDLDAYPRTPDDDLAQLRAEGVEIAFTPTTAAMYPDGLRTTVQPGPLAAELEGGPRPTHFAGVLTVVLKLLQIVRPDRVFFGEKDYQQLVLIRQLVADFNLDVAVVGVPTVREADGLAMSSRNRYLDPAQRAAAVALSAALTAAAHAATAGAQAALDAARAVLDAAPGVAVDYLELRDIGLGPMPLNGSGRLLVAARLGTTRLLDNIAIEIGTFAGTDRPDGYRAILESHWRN
Method in brief: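 Reaction started by adding PS diluted in buffer; absorbance at 340 nm read every 12 s for 120 s. Percent inhibition = 100 × [1 − (compound rate − background rate)/(full reaction rate − background rate)].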

[3] = target: T2, Pantothenate synthetase (Mycobacterium tuberculosis) (UniProt P9WIL5); assay: Binding affinity to Mycobacterium tuberculosis pantothenate synthetase assessed as melting temperature by differential scanning fluorimetry
T2 sequence (whole entry): T1 sequence (P9WIL5 whole entry)
Method in brief: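 Protein–ligand complexes with SYPRO Orange dye heated 25 to 95 °C in 0.1 °C steps; fluorescence tracked to obtain Tm, with shift relative to native protein taken as stabilisation from binding.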

Cc1nc2ccccn2c1C(=O)NNC(=O)c1cc([N+](=O)[O-])cc([N+](=O)[O-])c1
cytotoxicity at 72 h, 50 µM [1]: 40.6%
MIC [2]: 16.2 µM (≈ 6.24 µg/mL)
IC50 (Pantothenate synthetase): 6.48 µM

Cc1nc2ccccn2c1C(=O)N/N=C/c1ccccc1
MIC [2]: 179 µM (≈ 49.9 µg/mL)
IC50 (Pantothenate synthetase): 4.86 µM

Cc1nc2ccccn2c1C(=O)Nc1cccc(C(F)(F)F)c1
MIC [2]: 78.1 µM (≈ 24.9 µg/mL)
IC50 (Pantothenate synthetase): 7.01 µM

Cc1nc2ccccn2c1C(=O)NNC(=O)c1ccccc1
MIC [2]: 42.4 µM (≈ 12.5 µg/mL)
IC50 (Pantothenate synthetase): 3.54 µM

Cc1nc2ccccn2c1C(=O)NNC(=O)c1ccc(Oc2ccccc2)cc1
MIC [2]: 32.3 µM (≈ 12.5 µg/mL)
IC50 (Pantothenate synthetase): 7.22 µM

Cc1nc2ccccn2c1C(=O)Nc1ccccc1
MIC [2]: 188 µM (≈ 47.2 µg/mL)
IC50 (Pantothenate synthetase): 12.8 µM

Cc1nc2ccccn2c1C(=O)N/N=C/c1ccc(C(F)(F)F)cc1
cytotoxicity at 72 h, 50 µM [1]: 24.6%
MIC [2]: 9.01 µM (≈ 3.12 µg/mL)
IC50 (Pantothenate synthetase): 8.18 µM

Cc1nc2ccccn2c1C(=O)Nc1ccc(Cl)cc1
MIC [2]: 87.4 µM (≈ 25 µg/mL)
IC50 (Pantothenate synthetase): 2.6 µM

Cc1nc2ccccn2c1C(=O)NCc1ccccc1
cytotoxicity at 72 h, 50 µM [1]: 24.5%
MIC [2]: 23.5 µM (≈ 6.23 µg/mL)
IC50 (Pantothenate synthetase): 2.74 µM

Cc1nc2ccccn2c1C(=O)NNC(=O)c1ccco1
cytotoxicity at 72 h, 50 µM [1]: 16.8%
MIC [2]: 11 µM (≈ 3.12 µg/mL)
IC50 (Pantothenate synthetase): 8.93 µM

Cc1nc2ccccn2c1C(=O)N/N=C/c1ccc(O)cc1
cytotoxicity at 72 h, 50 µM [1]: 19.4%
MIC [2]: 21.2 µM (≈ 6.24 µg/mL)
IC50 (Pantothenate synthetase): 7.49 µM

Cc1nc2ccccn2c1C(=O)NCc1ccco1
cytotoxicity at 72 h, 50 µM [1]: 20.7%
MIC [2]: 24.4 µM (≈ 6.23 µg/mL)
IC50 (Pantothenate synthetase): 2.81 µM

Cc1nc2ccccn2c1C(=O)N/N=C/c1ccc(Br)cc1
MIC [2]: 35 µM (≈ 12.5 µg/mL)
IC50 (Pantothenate synthetase): 4.43 µM

Cc1nc2ccccn2c1C(=O)NNC(=O)c1cccc2ccccc12
cytotoxicity at 72 h, 50 µM [1]: 28.4%
Tm [3]: 51 °C
MIC [2]: 4.53 µM (≈ 1.56 µg/mL)
IC50 (Pantothenate synthetase): 1.9 µM

CC[C@@H](CO)NCCN[C@@H](CC)CO [ETHAMBUTOL]
MIC [2]: 7.64 µM (≈ 1.56 µg/mL)
IC50 (Pantothenate synthetase): > 25 µM

Cc1nc2ccccn2c1C(=O)N/N=C/c1ccc(F)cc1
cytotoxicity at 72 h, 50 µM [1]: 20.9%
MIC [2]: 21 µM (≈ 6.23 µg/mL)
IC50 (Pantothenate synthetase): 3.77 µM

Cc1nc2ccccn2c1C(=O)Nc1ccc(Br)cc1
MIC [2]: 37.9 µM (≈ 12.5 µg/mL)
IC50 (Pantothenate synthetase): 6.95 µM

Cc1nc2ccccn2c1C(=O)NC1CCCCC1
MIC [2]: 96.9 µM (≈ 24.9 µg/mL)
IC50 (Pantothenate synthetase): 1.99 µM

Cc1nc2ccccn2c1C(=O)NNC(=O)C1CCCCC1
cytotoxicity at 72 h, 50 µM [1]: 31.7%
MIC [2]: 10.4 µM (≈ 3.12 µg/mL)
IC50 (Pantothenate synthetase): 7.7 µM

COc1ccccc1C(=O)NNC(=O)c1c(C)nc2ccccn12
cytotoxicity at 72 h, 50 µM [1]: 19%
MIC [2]: 19.2 µM (≈ 6.24 µg/mL)
IC50 (Pantothenate synthetase): 8.21 µM

Cc1nc2ccccn2c1C(=O)Nc1ccccn1
MIC [2]: 98.8 µM (≈ 24.9 µg/mL)
IC50 (Pantothenate synthetase): > 25 µM

Cc1ccc(C(=O)NNC(=O)c2c(C)nc3ccccn23)cc1
MIC [2]: 80.9 µM (≈ 24.9 µg/mL)
IC50 (Pantothenate synthetase): 3.35 µM

Cc1nc2ccccn2c1C(=O)N/N=C/c1ccc([N+](=O)[O-])cc1
MIC [2]: 38.6 µM (≈ 12.5 µg/mL)
IC50 (Pantothenate synthetase): > 25 µM

Cc1nc2ccccn2c1C(=O)NNC(=O)c1cccc([N+](=O)[O-])c1
MIC [2]: 36.8 µM (≈ 12.5 µg/mL)
IC50 (Pantothenate synthetase): 9.2 µM

Cc1ccc2nc(C)c(C(=O)NCc3cccs3)n2c1
MIC [2]: 0.19 µM (≈ 0.0542 µg/mL)
IC50 (Pantothenate synthetase): 8.12 µM

Cc1ccc(/C=N/NC(=O)c2c(C)nc3ccccn23)cc1
cytotoxicity at 72 h, 50 µM [1]: 16.7%
MIC [2]: 21.3 µM (≈ 6.24 µg/mL)
IC50 (Pantothenate synthetase): 7.46 µM

NNC(=O)c1ccncc1 [ISONIAZID]
MIC [2]: 0.72 µM (≈ 0.0987 µg/mL)
IC50 (Pantothenate synthetase): > 25 µM

Cc1nc2ccccn2c1C(=O)N/N=C/c1ccc(OCc2ccccc2)cc1
MIC [2]: 32.5 µM (≈ 12.5 µg/mL)
IC50 (Pantothenate synthetase): 5.37 µM

Cc1nc2ccccn2c1C(=O)NNC(=O)c1ccc(Cl)cc1Cl
cytotoxicity at 72 h, 50 µM [1]: 20.1%
MIC [2]: 17.2 µM (≈ 6.25 µg/mL)
IC50 (Pantothenate synthetase): 5.13 µM

COc1ccc(/C=N/NC(=O)c2c(C)nc3ccccn23)cc1
MIC [2]: 80.9 µM (≈ 24.9 µg/mL)
IC50 (Pantothenate synthetase): 6.37 µM

COc1cc(/C=N/NC(=O)c2c(C)nc3ccccn23)cc(OC)c1OC
MIC [2]: 67.8 µM (≈ 25 µg/mL)
IC50 (Pantothenate synthetase): 7.05 µM

CCOc1ccc(NC(=O)c2c(C)nc3ccccn23)cc1
MIC [2]: 42.2 µM (≈ 12.5 µg/mL)
IC50 (Pantothenate synthetase): > 25 µM

Cc1nc2ccccn2c1C(=O)NCCc1ccccc1
MIC [2]: 89.3 µM (≈ 24.9 µg/mL)
IC50 (Pantothenate synthetase): 5.77 µM
